Measurements as given in ChEMBL document CHEMBL1135602 (J Med Chem, 2002).

target: Bifunctional dihydrofolate reductase-thymidylate synthase (Plasmodium falciparum K1) (UniProt P13922); experiment: Inhibition of the C59R+S108N mutant of dihydrofolate reductase (DHFR)relative to Tmp; conditions: not given
In short: (§1)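 Assayed at 25 °C in 50 mM TES pH 7.0, 75 mM β-mercaptoethanol, 1 mg/mL BSA, with 100 µM H2folate and 100 µM NADPH. A340 was followed. Ki was derived from IC50 = Ki(1+[S]/Km), assuming competitive inhibition.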

Bifunctional dihydrofolate reductase-thymidylate synthase (Plasmodium falciparum K1), sequence (P13922 whole entry, looked up): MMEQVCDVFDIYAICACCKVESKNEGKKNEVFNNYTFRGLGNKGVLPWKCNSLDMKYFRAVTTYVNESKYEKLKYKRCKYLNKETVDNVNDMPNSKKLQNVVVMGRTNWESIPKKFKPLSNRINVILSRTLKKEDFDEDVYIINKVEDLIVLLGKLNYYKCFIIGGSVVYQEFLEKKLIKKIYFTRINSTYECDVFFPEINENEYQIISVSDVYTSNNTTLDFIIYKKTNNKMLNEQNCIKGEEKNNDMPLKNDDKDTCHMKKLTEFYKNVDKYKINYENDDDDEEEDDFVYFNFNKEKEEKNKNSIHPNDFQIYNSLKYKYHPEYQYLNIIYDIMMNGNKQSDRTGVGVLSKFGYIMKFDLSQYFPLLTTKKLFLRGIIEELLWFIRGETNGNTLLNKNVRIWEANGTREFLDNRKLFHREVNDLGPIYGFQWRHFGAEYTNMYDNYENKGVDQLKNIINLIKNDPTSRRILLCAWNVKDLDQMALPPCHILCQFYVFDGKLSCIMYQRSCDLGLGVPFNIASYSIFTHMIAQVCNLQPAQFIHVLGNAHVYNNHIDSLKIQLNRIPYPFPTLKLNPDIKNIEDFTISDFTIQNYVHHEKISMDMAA

| SMILES | Relative activity |
| --- | --- |
| COc1cc(COc2cc(Cc3cnc(N)nc3N)ccc2OCc2ccccc2)cc(OC)c1OC | 2.1 |

system: not listed separately; experiment: Safety ratio is cytotoxicity to BC cells/IC50 K1.; type: toxicity, cell-based; conditions: human, BC cells (breast cancer); read-out: Safety ratio
In short: (§2)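 Ratio of the cytotoxicity IC50 (vero, KB or BC cells, Skehan protocol) to the antiplasmodial IC50 against K1CB1 (C59R+S108N DHFR). […] Label was added at 24 h and cultures ran a further 18-24 h. Final DMSO was 0.1%.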

| SMILES | selectivity ratio |
| --- | --- |
| CCc1nc(N)nc(N)c1-c1ccccc1 | > 151 |

system: Plasmodium falciparum; experiment: IC50 ratio against Plasmodium falciparum K1CB1/TM4; type: functional; conditions: not given

| SMILES | Ratio |
| --- | --- |
| Nc1ncc(-c2ccccc2)c(N)n1 | 0.9 |
| COC(=O)CCCc1nc(N)nc(N)c1-c1ccccc1 | 78.3 |
| Nc1nc(N)c(-c2ccc(Cl)cc2)c(CCCc2ccccc2)n1 | 212 |
| CCc1nc(N)nc(N)c1-c1ccc(OC)cc1 | >84 |
| CCc1nc(N)nc(N)c1-c1ccccc1 | 4.7 |
| COc1cc(COc2cc(Cc3cnc(N)nc3N)ccc2OCc2ccccc2)cc(OC)c1OC | 0.9 |

system: Vero; experiment: Cytotoxicity by the selective inhibition against African green monkey kidney […] (vero cells).; type: functional, cell-based; conditions: Chlorocebus sabaeus

| SMILES | IC50 |
| --- | --- |
| CCc1nc(N)nc(N)c1-c1cccc(Cl)c1 | 7000 nM |
| CCc1nc(N)nc(N)c1-c1ccccc1 | 320000 nM |

system: KB; experiment: Cytotoxicity against human epidermoid carcinoma KB cell.; type: functional, cell-based; conditions: not given

| SMILES | IC50 |
| --- | --- |
| CCc1nc(N)nc(N)c1-c1cccc(Cl)c1 | 46000 nM |
| CCc1nc(N)nc(N)c1-c1ccccc1 | > 500000 nM |

system: Plasmodium falciparum; experiment: Safety ratio as cytotoxicity in vero cells relative to IC50 TM4; type: functional; conditions: not given

| SMILES | Safety ratio |
| --- | --- |
| CCc1nc(N)nc(N)c1-c1ccccc1 | 444 |

system: not listed separately; experiment: Safety ratio is cytotoxicity to KB cells/IC50 K1.; type: toxicity, cell-based; conditions: human, KB cells (epidermoid carcinoma); read-out: Safety ratio; in short: as §2

| SMILES | selectivity ratio |
| --- | --- |
| CCc1nc(N)nc(N)c1-c1ccccc1 | > 151 |

system: not listed separately; experiment: Safety ratio is cytotoxicity to vero cells/IC50 K1.; type: toxicity, cell-based; conditions: monkey, read-out: Safety ratio; in short: as §2

| SMILES | selectivity ratio |
| --- | --- |
| CCc1nc(N)nc(N)c1-c1ccccc1 | 96 |

target: Bifunctional dihydrofolate reductase-thymidylate synthase (Plasmodium falciparum K1) (UniProt P13922); experiment: Inhibition of the S108N mutant of dihydrofolate reductase (DHFR) relative to Pyr.; conditions: not given; in short: as §1

| SMILES | Relative activity |
| --- | --- |
| CCc1nc(N)nc(N)c1-c1ccc(OC)cc1 | 1.4 |
| CCc1nc(N)nc(N)c1-c1ccccc1 | 0.2 |

system: not listed separately; experiment: Safety ratio is cytotoxicity to KB cells/IC50 TM4.; type: toxicity, cell-based; conditions: human, KB cells (epidermoid carcinoma); read-out: Safety ratio
In short: (§3)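 Ratio of the cytotoxicity IC50 (KB or BC cells, Skehan protocol) to the antiplasmodial IC50 against TM4/8.2 (wild-type DHFR). […] Label was added after 24 h and cultures ran a further 18-24 h.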

| SMILES | selectivity ratio |
| --- | --- |
| CCc1nc(N)nc(N)c1-c1ccccc1 | > 714 |

system: Plasmodium falciparum; experiment: Relative antiplasmodial activity (IC50) compared to Pyr against Plasmodium falciparum K1CB1 DHFR double-mutant (C59R/S108N); type: functional; conditions: not given

| SMILES | Relative activity |
| --- | --- |
| CCc1nc(N)nc(N)c1-c1ccc(OC)cc1 | >0.8 |
| CCc1nc(N)nc(N)c1-c1ccccc1 | 0.1 |

system: Bifunctional dihydrofolate reductase-thymidylate synthase (Plasmodium falciparum K1), P13922 [UNDEFINED MUTATION]; experiment: Ratio of Inhibition of the S108N mutant of dihydrofolate reductase (DHFR) to inhibition of wild type dihydrofolate reductase.; conditions: not given
Sequence (P13922 whole entry, looked up, stated change not applied): as the sequence (P13922 whole entry, looked up) above

| SMILES | Ratio |
| --- | --- |
| Nc1ncc(-c2ccccc2)c(N)n1 | 1.9 |
| COC(=O)CCCc1nc(N)nc(N)c1-c1ccccc1 | 0.06 |
| Nc1nc(N)c(-c2ccc(Cl)cc2)c(CCCc2ccccc2)n1 | 19.9 |
| CCc1nc(N)nc(N)c1-c1ccc(OC)cc1 | 43.3 |
| CCc1nc(N)nc(N)c1-c1ccccc1 | 2 |
| COc1cc(COc2cc(Cc3cnc(N)nc3N)ccc2OCc2ccccc2)cc(OC)c1OC | 2.5 |

system: BC; experiment: Cytotoxicity against human breast cancer cells.; type: functional, cell-based; conditions: not given

| SMILES | IC50 |
| --- | --- |
| CCc1nc(N)nc(N)c1-c1cccc(Cl)c1 | 25000 nM |
| CCc1nc(N)nc(N)c1-c1ccccc1 | > 500000 nM |

target: Bifunctional dihydrofolate reductase-thymidylate synthase (Plasmodium falciparum K1) (UniProt P13922); experiment: Inhibition of the wild-type dihydrofolate reductase (DHFR) relative to Tmp; conditions: not given; in short: as §1

| SMILES | Relative activity |
| --- | --- |
| COc1cc(COc2cc(Cc3cnc(N)nc3N)ccc2OCc2ccccc2)cc(OC)c1OC | 1.2 |

system: Plasmodium falciparum; experiment: In vitro relative antiplasmodial activity (IC50) compared to Pyr against Plasmodium falciparum TM4/8.2 wild-type; type: functional; conditions: not given

| SMILES | Relative activity |
| --- | --- |
| CCc1nc(N)nc(N)c1-c1ccc(OC)cc1 | 3.8 |
| CCc1nc(N)nc(N)c1-c1ccccc1 | 8.7 |

system: not listed separately; experiment: Safety ratio is cytotoxicity to BC cells/IC50 TM4.; type: toxicity, cell-based; conditions: human, BC cells (breast cancer); read-out: Safety ratio; in short: as §3

| SMILES | selectivity ratio |
| --- | --- |
| CCc1nc(N)nc(N)c1-c1ccccc1 | > 714 |

target: Bifunctional dihydrofolate reductase-thymidylate synthase (Plasmodium falciparum K1, UniProt P13922, S108N); experiment: Inhibition of the S108N mutant of dihydrofolate reductase (DHFR); conditions: not given
Sequence (P13922 whole entry, looked up, stated change not applied): as the sequence (P13922 whole entry, looked up) above
In short: (§4)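 Assay at 25 °C: 50 mM TES pH 7.0, 75 mM β-mercaptoethanol, 1 mg/mL BSA, 100 µM H2folate and 100 µM NADPH. NADPH oxidation followed at 340 nm. Ki derived from IC50 as Ki(1+[S]/Km), assuming competitive inhibition.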

| SMILES | Ki |
| --- | --- |
| Nc1ncc(-c2ccccc2)c(N)n1 | 81 nM |
| COC(=O)CCCc1nc(N)nc(N)c1-c1ccccc1 | 1.8 nM |
| CCc1nc(N)nc(N)c1-c1cccc(Cl)c1 | 1.6 nM |
| Nc1nc(N)c(-c2ccc(Cl)cc2)c(CCCc2ccccc2)n1 | 13.9 nM |
| CCc1nc(N)nc(N)c1-c1ccc(OC)cc1 | 39 nM |
| CCc1nc(N)nc(N)c1-c1ccccc1 | 4.5 nM |
| COc1cc(COc2cc(Cc3cnc(N)nc3N)ccc2OCc2ccccc2)cc(OC)c1OC | 180 nM |

system: Plasmodium falciparum; experiment: In vitro antiplasmodial activity (IC50) against Plasmodium falciparum wtTM4/8.2; type: functional, organism-based; conditions: not given

| SMILES | IC50 |
| --- | --- |
| Nc1ncc(-c2ccccc2)c(N)n1 | 20900 nM |
| COC(=O)CCCc1nc(N)nc(N)c1-c1ccccc1 | 400 nM |
| CCc1nc(N)nc(N)c1-c1cccc(Cl)c1 | 400 nM |
| Nc1nc(N)c(-c2ccc(Cl)cc2)c(CCCc2ccccc2)n1 | 50 nM |
| CCc1nc(N)nc(N)c1-c1ccc(OC)cc1 | 300 nM |
| CCc1nc(N)nc(N)c1-c1ccccc1 | 700 nM |
| COc1cc(COc2cc(Cc3cnc(N)nc3N)ccc2OCc2ccccc2)cc(OC)c1OC | 19000 nM |

target: Bifunctional dihydrofolate reductase-thymidylate synthase (Plasmodium falciparum K1, UniProt P13922); experiment: Inhibition of the C59R+S108N mutant of dihydrofolate reductase (DHFR); conditions: not given; in short: as §4
Sequence (P13922 whole entry): as the sequence (P13922 whole entry, looked up) above

| SMILES | Ki |
| --- | --- |
| Nc1ncc(-c2ccccc2)c(N)n1 | 76.2 nM |
| COC(=O)CCCc1nc(N)nc(N)c1-c1ccccc1 | 5.5 nM |
| Nc1nc(N)c(-c2ccc(Cl)cc2)c(CCCc2ccccc2)n1 | 23.3 nM |
| CCc1nc(N)nc(N)c1-c1ccc(OC)cc1 | 86 nM |
| CCc1nc(N)nc(N)c1-c1ccccc1 | 8.7 nM |
| COc1cc(COc2cc(Cc3cnc(N)nc3N)ccc2OCc2ccccc2)cc(OC)c1OC | 503 nM |

system: Bifunctional dihydrofolate reductase-thymidylate synthase (Plasmodium falciparum K1), P13922 [UNDEFINED MUTATION]; experiment: Ratio of Inhibition of the C59R+S108N mutant of dihydrofolate reductase (DHFR) to inhibition of wild type dihydrofolate reductase.; conditions: not given

| SMILES | Ratio |
| --- | --- |
| Nc1ncc(-c2ccccc2)c(N)n1 | 1.8 |
| COC(=O)CCCc1nc(N)nc(N)c1-c1ccccc1 | 9.2 |
| Nc1nc(N)c(-c2ccc(Cl)cc2)c(CCCc2ccccc2)n1 | 33.3 |
| CCc1nc(N)nc(N)c1-c1ccc(OC)cc1 | 95.6 |
| CCc1nc(N)nc(N)c1-c1ccccc1 | 3.8 |
| COc1cc(COc2cc(Cc3cnc(N)nc3N)ccc2OCc2ccccc2)cc(OC)c1OC | 41.5 |

target: Bifunctional dihydrofolate reductase-thymidylate synthase (Plasmodium falciparum K1) (UniProt P13922); experiment: Inhibition of the C59R+S108N mutant of dihydrofolate reductase (DHFR) relative to Pyr.; conditions: not given; in short: as §1

| SMILES | Relative activity |
| --- | --- |
| CCc1nc(N)nc(N)c1-c1ccc(OC)cc1 | 1.6 |

target: Bifunctional dihydrofolate reductase-thymidylate synthase (Plasmodium falciparum K1) (UniProt P13922); experiment: Inhibition of Plasmodium falciparum wild-type dihydrofolate reductase (DHFR) relative to Pyrimethamine.; conditions: not given

| SMILES | Relative activity |
| --- | --- |
| Nc1ncc(-c2ccccc2)c(N)n1 | 69.8 |
| COC(=O)CCCc1nc(N)nc(N)c1-c1ccccc1 | 1 |
| Nc1nc(N)c(-c2ccc(Cl)cc2)c(CCCc2ccccc2)n1 | 1.2 |

target: Bifunctional dihydrofolate reductase-thymidylate synthase (Plasmodium falciparum K1) (UniProt P13922); experiment: Inhibition of mutant C59R+S108N dihydrofolate reductase (DHFR) relative to Pyr; conditions: not given

| SMILES | Relative activity |
| --- | --- |
| Nc1ncc(-c2ccccc2)c(N)n1 | 1.4 |
| COC(=O)CCCc1nc(N)nc(N)c1-c1ccccc1 | 0.1 |
| Nc1nc(N)c(-c2ccc(Cl)cc2)c(CCCc2ccccc2)n1 | 0.4 |

target: Bifunctional dihydrofolate reductase-thymidylate synthase (Plasmodium falciparum K1) (UniProt P13922); experiment: Inhibition of mutant S108N dihydrofolate reductase (DHFR) relative to Pyr; conditions: not given

| SMILES | Relative activity |
| --- | --- |
| Nc1ncc(-c2ccccc2)c(N)n1 | 2.8 |
| COC(=O)CCCc1nc(N)nc(N)c1-c1ccccc1 | 0.06 |
| Nc1nc(N)c(-c2ccc(Cl)cc2)c(CCCc2ccccc2)n1 | 0.5 |

target: Bifunctional dihydrofolate reductase-thymidylate synthase (Plasmodium falciparum K1) (UniProt P13922); experiment: Inhibition of S108N mutant dihydrofolate reductase (DHFR)relative to Tmp; conditions: not given; in short: as §1

| SMILES | Relative activity |
| --- | --- |
| COc1cc(COc2cc(Cc3cnc(N)nc3N)ccc2OCc2ccccc2)cc(OC)c1OC | 1.4 |

target: Bifunctional dihydrofolate reductase-thymidylate synthase (Plasmodium falciparum K1) (UniProt P13922); experiment: Inhibition of the wild-type dihydrofolate reductase (DHFR) relative to Pyr.; conditions: not given; in short: as §1

| SMILES | Relative activity |
| --- | --- |
| CCc1nc(N)nc(N)c1-c1ccc(OC)cc1 | 1.5 |
| CCc1nc(N)nc(N)c1-c1ccccc1 | 3.8 |
